Measurements from ChEMBL document CHEMBL3351538, “Complete stereochemistry and preliminary structure-activity relationship of rakicidin A, a hypoxia-selective cytotoxin from Micromonospora sp” (J Nat Prod, 2014).

Tested on: not listed separately
Assay: Cytotoxicity against human HCT8 cells under hypoxic condition […] by crystal violet method
Format: functional, cell-based
Details: HCT-8
Method in brief: (§1)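 HCT-8 or PANC-1 cells seeded at 2 × 10^4 per well in duplicate plates and preincubated 24 h to adhere. Serially diluted samples added, then cultures held 2 d either normoxic (5% CO2) or hypoxic (1% O2, modular chamber with oxygen indicator). Viability read by crystal violet staining under normoxic conditions.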

| SMILES | IC50 |
| --- | --- |
| C=C1/C=C/C(=O)N(C)CC(=O)N[C@H]([C@@H](O)C(N)=O)C(=O)O[C@@H]([C@H](C)CCCCCCCCCCCC(C)C)[C@H](C)C(=O)N1 | 0.3 µM |
| C=C1/C=C/C(=O)N(C)CC(=O)NC(C(O)C(N)=O)C(=O)OC(C(C)CCCCCCCCCCCCC(C)C)C(C)C(=O)N1 (stereo not given) | 0.21 µM |
| C=C1/C=C/C(=O)N(C)CC(=O)N[C@H]([C@@H](O)C(N)=O)C(=O)O[C@@H]([C@H](C)CCCCCCCCCCCCCC(C)C)[C@H](C)C(=O)N1 | 1.8 µM |
| CC(C)CCCCCCCCCCC[C@@H](C)[C@@H]1OC(=O)[C@@H]([C@@H](O)C(N)=O)NC(=O)CN(C)C(=O)CCC(C)NC(=O)[C@H]1C (stereo not given in full) | 6.5 µM |
| CC(C)CCCCCCCCCCC[C@@H](C)[C@H](O)[C@H](C)C(=O)NC(C)CCC(=O)N(C)CC(=O)N[C@@H](C(=O)O)[C@@H](O)C(N)=O (stereo not given in full) | 63.4 µM |
| COc1cccc2c1C(=O)c1c(O)c3c(c(O)c1C2=O)C[C@@](O)(C(=O)CO)C[C@@H]3O[C@H]1C[C@H](N)[C@H](O)[C@H](C)O1 [DOXORUBICIN] | 19.6 µM |

Tested on: HCT-8
Assay: Selectivity index, ratio of IC50 for human HCT8 cells under normoxic condition to IC50 for human HCT8 cells under hypoxic condition
Format: functional
Details: not given

| SMILES | Ratio IC50 |
| --- | --- |
| C=C1/C=C/C(=O)N(C)CC(=O)N[C@H]([C@@H](O)C(N)=O)C(=O)O[C@@H]([C@H](C)CCCCCCCCCCCC(C)C)[C@H](C)C(=O)N1 | 12.8 |
| C=C1/C=C/C(=O)N(C)CC(=O)NC(C(O)C(N)=O)C(=O)OC(C(C)CCCCCCCCCCCCC(C)C)C(C)C(=O)N1 (stereo not given) | 10 |
| C=C1/C=C/C(=O)N(C)CC(=O)N[C@H]([C@@H](O)C(N)=O)C(=O)O[C@@H]([C@H](C)CCCCCCCCCCCCCC(C)C)[C@H](C)C(=O)N1 | 5.2 |
| CC(C)CCCCCCCCCCC[C@@H](C)[C@@H]1OC(=O)[C@@H]([C@@H](O)C(N)=O)NC(=O)CN(C)C(=O)CCC(C)NC(=O)[C@H]1C (stereo not given in full) | 4.3 |
| CC(C)CCCCCCCCCCC[C@@H](C)[C@H](O)[C@H](C)C(=O)NC(C)CCC(=O)N(C)CC(=O)N[C@@H](C(=O)O)[C@@H](O)C(N)=O (stereo not given in full) | 0.54 |
| COc1cccc2c1C(=O)c1c(O)c3c(c(O)c1C2=O)C[C@@](O)(C(=O)CO)C[C@@H]3O[C@H]1C[C@H](N)[C@H](O)[C@H](C)O1 [DOXORUBICIN] | 0.12 |

Tested on: PANC-1
Assay: Selectivity index, ratio of IC50 for human PANC1 cells under normoxic condition to IC50 for human PANC1 cells under hypoxic condition
Format: functional
Details: not given

| SMILES | Ratio IC50 |
| --- | --- |
| C=C1/C=C/C(=O)N(C)CC(=O)N[C@H]([C@@H](O)C(N)=O)C(=O)O[C@@H]([C@H](C)CCCCCCCCCCCC(C)C)[C@H](C)C(=O)N1 | 6.3 |
| C=C1/C=C/C(=O)N(C)CC(=O)NC(C(O)C(N)=O)C(=O)OC(C(C)CCCCCCCCCCCCC(C)C)C(C)C(=O)N1 (stereo not given) | 4.3 |
| C=C1/C=C/C(=O)N(C)CC(=O)N[C@H]([C@@H](O)C(N)=O)C(=O)O[C@@H]([C@H](C)CCCCCCCCCCCCCC(C)C)[C@H](C)C(=O)N1 | 3.8 |
| CC(C)CCCCCCCCCCC[C@@H](C)[C@@H]1OC(=O)[C@@H]([C@@H](O)C(N)=O)NC(=O)CN(C)C(=O)CCC(C)NC(=O)[C@H]1C (stereo not given in full) | 0.26 |
| COc1cccc2c1C(=O)c1c(O)c3c(c(O)c1C2=O)C[C@@](O)(C(=O)CO)C[C@@H]3O[C@H]1C[C@H](N)[C@H](O)[C@H](C)O1 [DOXORUBICIN] | 0.21 |

Tested on: not listed separately
Assay: Cytotoxicity against human PANC1 cells under normoxic condition after 2 days by crystal violet method
Details: PANC-1, 2 d

| SMILES | IC50 |
| --- | --- |
| C=C1/C=C/C(=O)N(C)CC(=O)N[C@H]([C@@H](O)C(N)=O)C(=O)O[C@@H]([C@H](C)CCCCCCCCCCCC(C)C)[C@H](C)C(=O)N1 | 2.3 µM |
| C=C1/C=C/C(=O)N(C)CC(=O)NC(C(O)C(N)=O)C(=O)OC(C(C)CCCCCCCCCCCCC(C)C)C(C)C(=O)N1 (stereo not given) | 3.1 µM |
| C=C1/C=C/C(=O)N(C)CC(=O)N[C@H]([C@@H](O)C(N)=O)C(=O)O[C@@H]([C@H](C)CCCCCCCCCCCCCC(C)C)[C@H](C)C(=O)N1 | 17.9 µM |
| CC(C)CCCCCCCCCCC[C@@H](C)[C@@H]1OC(=O)[C@@H]([C@@H](O)C(N)=O)NC(=O)CN(C)C(=O)CCC(C)NC(=O)[C@H]1C (stereo not given in full) | 19.3 µM |
| CC(C)CCCCCCCCCCC[C@@H](C)[C@H](O)[C@H](C)C(=O)NC(C)CCC(=O)N(C)CC(=O)N[C@@H](C(=O)O)[C@@H](O)C(N)=O (stereo not given in full) | 27.4 µM |
| COc1cccc2c1C(=O)c1c(O)c3c(c(O)c1C2=O)C[C@@](O)(C(=O)CO)C[C@@H]3O[C@H]1C[C@H](N)[C@H](O)[C@H](C)O1 [DOXORUBICIN] | 1.1 µM |

Tested on: not listed separately
Assay: Cytotoxicity against human PANC1 cells under hypoxic condition […] by crystal violet method
Format: functional, cell-based
Details: PANC-1
Method in brief: as §1

| SMILES | IC50 |
| --- | --- |
| C=C1/C=C/C(=O)N(C)CC(=O)N[C@H]([C@@H](O)C(N)=O)C(=O)O[C@@H]([C@H](C)CCCCCCCCCCCC(C)C)[C@H](C)C(=O)N1 | 0.37 µM |
| C=C1/C=C/C(=O)N(C)CC(=O)NC(C(O)C(N)=O)C(=O)OC(C(C)CCCCCCCCCCCCC(C)C)C(C)C(=O)N1 (stereo not given) | 0.71 µM |
| C=C1/C=C/C(=O)N(C)CC(=O)N[C@H]([C@@H](O)C(N)=O)C(=O)O[C@@H]([C@H](C)CCCCCCCCCCCCCC(C)C)[C@H](C)C(=O)N1 | 4.7 µM |
| CC(C)CCCCCCCCCCC[C@@H](C)[C@@H]1OC(=O)[C@@H]([C@@H](O)C(N)=O)NC(=O)CN(C)C(=O)CCC(C)NC(=O)[C@H]1C (stereo not given in full) | 75.4 µM |
| CC(C)CCCCCCCCCCC[C@@H](C)[C@H](O)[C@H](C)C(=O)NC(C)CCC(=O)N(C)CC(=O)N[C@@H](C(=O)O)[C@@H](O)C(N)=O (stereo not given in full) | > 80 µM |
| COc1cccc2c1C(=O)c1c(O)c3c(c(O)c1C2=O)C[C@@](O)(C(=O)CO)C[C@@H]3O[C@H]1C[C@H](N)[C@H](O)[C@H](C)O1 [DOXORUBICIN] | 5.4 µM |

Tested on: not listed separately
Assay: Cytotoxicity against human HCT8 cells under normoxic condition after 2 days by crystal violet method
Details: HCT-8, 2 d

| SMILES | IC50 |
| --- | --- |
| C=C1/C=C/C(=O)N(C)CC(=O)N[C@H]([C@@H](O)C(N)=O)C(=O)O[C@@H]([C@H](C)CCCCCCCCCCCC(C)C)[C@H](C)C(=O)N1 | 3.9 µM |
| C=C1/C=C/C(=O)N(C)CC(=O)NC(C(O)C(N)=O)C(=O)OC(C(C)CCCCCCCCCCCCC(C)C)C(C)C(=O)N1 (stereo not given) | 2.1 µM |
| C=C1/C=C/C(=O)N(C)CC(=O)N[C@H]([C@@H](O)C(N)=O)C(=O)O[C@@H]([C@H](C)CCCCCCCCCCCCCC(C)C)[C@H](C)C(=O)N1 | 9.4 µM |
| CC(C)CCCCCCCCCCC[C@@H](C)[C@@H]1OC(=O)[C@@H]([C@@H](O)C(N)=O)NC(=O)CN(C)C(=O)CCC(C)NC(=O)[C@H]1C (stereo not given in full) | 27.7 µM |
| CC(C)CCCCCCCCCCC[C@@H](C)[C@H](O)[C@H](C)C(=O)NC(C)CCC(=O)N(C)CC(=O)N[C@@H](C(=O)O)[C@@H](O)C(N)=O (stereo not given in full) | 33.9 µM |
| COc1cccc2c1C(=O)c1c(O)c3c(c(O)c1C2=O)C[C@@](O)(C(=O)CO)C[C@@H]3O[C@H]1C[C@H](N)[C@H](O)[C@H](C)O1 [DOXORUBICIN] | 2.4 µM |
